For experiment [1], the system named is HT-29. The experiment in a line: In vitro cytotoxic activity against colon adenocarcinoma (HT-29) cells assayed by inhibition of [3H]-labeled thymidine incorporation. It counts as functional, cell-based. The settings on record: Homo sapiens. The procedure, abridged: (§1)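 Human tumour lines in 10% FBS medium (HT-29 and MES-SA in McCoy's 5a; NCI-H460 in RPMI 1640; DU-145 in MEM/Earle's), 37 °C, 5% CO2. Trypsin/EDTA-harvested, plated at 1 × 10⁴ cells/well, attached ~4 h. Serial dilutions tested, 8 wells/concentration. [methyl-³H]thymidine, 0.25 μCi/well, added at 24 h, then 48 more h (72 h total). Cells Triton-lysed, filter-harvested, counted. IC50 is the average of 3–5 determinations.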

Another experiment has as its system Lymphoma cell line. The experiment in a line: Percent decrease of Lymphoma mass of animals treated with the compound. It counts as functional. Also on record: scale not given: the % may be the effect or the level left. Summed up:
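Male SD rats, 2 months old, ~300 g, 4 per group. 10⁶ SD lymphoma cells given s.c. to the right flank. From day 10, drug in PBS pH 7.2 (3 mL, 1 mg/mL) was injected once daily next to the tumour for 10 days; controls got PBS only. Rats were killed 24 h later and lymphomas weighed. Result is mean mass decrease versus controls.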

Experiment [2] relates to NCI-H460. The experiment can be described thus: In vitro cytotoxic activity against nonsmall cell lung carcinoma (NCI-H460) cells assayed by inhibition of [3H]-labeled thymidine incorporation. The settings on record: Homo sapiens. It counts as functional, cell-based. The procedure, abridged:
as §1

Experiment [3] deals with MES-SA (Homo sapiens). The experiment can be described thus: In vitro cytotoxic activity against uterine sarcoma (MES-SA) cells assayed by inhibition of [3H]-labeled thymidine incorporation.
Experiment [4] has as its system DU-145. The experiment can be described thus: In vitro cytotoxic activity against prostate carcinoma (DU-145) cells assayed by inhibition of [3H]-labeled thymidine incorporation. It counts as functional, cell-based. To be noted: Homo sapiens. The procedure, abridged:
as §1

Experiment [5] relates to HT-29. The experiment in a line: In vitro cytotoxic activity against colon adenocarcinoma (HT-29) cells assayed by inhibition of [3H]-labeled thymidine incorporation; Not calculable. It counts as functional, cell-based, Homo sapiens. Summed up:
as §1

Experiment [6] relates to MES-SA (Homo sapiens). The experiment can be described thus: In vitro cytotoxic activity against uterine sarcoma (MES-SA) cells assayed by inhibition of [3H]-labeled thymidine incorporation; Not calculable.
Experiment [7] deals with DU-145. The experiment can be described thus: In vitro cytotoxic activity against prostate carcinoma (DU-145) cells assayed by inhibition of [3H]-labeled thymidine incorporation; Not calculable. Format: functional, cell-based, Homo sapiens. The procedure, abridged:
as §1

Experiment [8] concerns NCI-H460. The experiment in a line: In vitro cytotoxic activity against nonsmall cell lung carcinoma (NCI-H460) cells assayed by inhibition of [3H]-labeled thymidine incorporation; Not calculable. Format: functional, cell-based, Homo sapiens. Summed up: as §1

Structures are written as SMILES.

Consider `CCCCCCCCCCCCCCCCOP(=O)([O-])COCC[N+](C)(C)C`, for which the IC50 is 4.75 µM in the experiment on HT-29 [1], 15.7 µM in the experiment with NCI-H460 [2], 2.11 µM in the experiment with MES-SA (Homo sapiens) [3] and 17.2 µM in the experiment with DU-145 [4]. This molecule returned an Activity with Lymphoma cell line of 41%.
Regarding `CCCCCCCCCCCCCCCOP(=O)([O-])COCC[N+](C)(C)C`, the IC50 in the experiment with NCI-H460 [2] is 18 µM; in the experiment on MES-SA (Homo sapiens) [3], 9.59 µM; with HT-29 [5], “Not calculable”; with DU-145 [4], 19.9 µM.
Consider `CCCCCCCCCCCCOP(=O)([O-])COCC[N+](C)(C)C`, for which the IC50 in the experiment with NCI-H460 [2] is 138 µM; in the experiment with HT-29 [5] it was “Not calculable”; in the experiment with MES-SA (Homo sapiens) [6] it was “Not calculable”; with DU-145 [4], 133 µM.
`CCCCCCCCCCCCCCOP(=O)([O-])COCC[N+](C)(C)C`: the IC50 in the experiment with HT-29 [1] is 12.2 µM; with NCI-H460 [2], 40.3 µM; in the experiment on MES-SA (Homo sapiens) [6], “Not calculable”; in the experiment with DU-145 [7], “Not calculable”. Besides, in the experiment with Lymphoma cell line, the Activity is reported as 30%.
In the case of `CCCCCCCCCCOP(=O)([O-])COCC[N+](C)(C)C`, the IC50 result with HT-29 [5], in the experiment on MES-SA (Homo sapiens) [6], with DU-145 [7] and in the experiment on NCI-H460 [8] was “Not calculable” each time.
In the case of `Nc1ccn([C@@H]2O[C@H](CO)[C@@H](O)C2(F)F)c(=O)n1` [GEMCITABINE], the IC50 in the experiment on HT-29 [1] amounted to 0.003 µM; in the experiment on NCI-H460 [2], 0.0078 µM; in the experiment on MES-SA (Homo sapiens) [3], 0.0092 µM; in the experiment on DU-145 [4] it was 0.0356 µM.
In the case of `CCCCCCCCCCCCCCCCOP(=O)([O-])OCC[N+](C)(C)C` [MILTEFOSINE], the IC50 in the experiment on HT-29 [1] came to 6.15 µM; with NCI-H460 [2] it was 6.62 µM; in the experiment with MES-SA (Homo sapiens) [3] it was 5.35 µM; in the experiment with DU-145 [4] it was 24.9 µM.
With `CC(=O)O[C@H]1C(=O)[C@@]2(C)[C@H]([C@H](OC(=O)c3ccccc3)[C@]3(O)C[C@H](OC(=O)[C@H](O)[C@@H](NC(=O)c4ccccc4)c4ccccc4)C(C)=C1C3(C)C)[C@]1(OC(C)=O)CO[C@@H]1C[C@@H]2O` [PACLITAXEL], the results for the IC50 with HT-29 [1], with NCI-H460 [2] and in the experiment on MES-SA (Homo sapiens) [3] were 0.00016 µM, 0.00014 µM and 4e-05 µM, respectively.
As for `CC[C@]1(O)C[C@H]2CN(CCc3c([nH]c4ccccc34)[C@@](C(=O)OC)(c3cc4c(cc3OC)N(C=O)[C@H]3[C@@](O)(C(=O)OC)[C@H](OC(C)=O)[C@]5(CC)C=CCN6CC[C@]43[C@@H]65)C2)C1` [VINCRISTINE], the IC50 amounted to 1e-05 µM with HT-29 [1], 0.00013 µM with NCI-H460 [2], 2e-05 µM in the experiment on MES-SA (Homo sapiens) [3] and 0.00112 µM in the experiment on DU-145 [4].

Values taken from ChEMBL document CHEMBL1134309, “O-Phosphonatomethylcholine, its analogues, alkyl esters, and their biological activity” (J Med Chem, 2001).
